The values that follow come from ChEMBL document CHEMBL1124068, “5-Methyl-2-pyrrolidone analogues of oxotremorine as selective muscarinic agonists” (J Med Chem, 1988).

By ED50 is commonly meant the dose that gives a 50% effect, or the effect in half of the subjects. Broadly, the EC50 is the midpoint of the concentration-response curve. Read a high EC50 as a need for much substance. As usually defined, the Kd is the free concentration of one partner at which half of the binding sites on the other are occupied at equilibrium, for simple one-to-one binding. As usually defined, the LD50 is the dose expected to kill half of the subjects tested.

The species entered for data set [1] is Cavia porcellus. The data set can be described thus: Maximum contractile response relative to that elicited by carbachol was measured in guinea pig ileum. Format: functional. The method, boiled down:
(§1)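 Isolated guinea pig ileum in Tyrode solution (pH 7.4) with 0.3 mM hexamethonium, 37 °C; isotonic contractions at 1 g tension. Cumulative agonist concentration-response curves, concentration raised stepwise by factor 2.15; maxima expressed relative to carbachol.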

The subject of data set [2] is Mus musculus. The data set can be described thus: Tremorolytic activity administered intraperitoneally to mice. Format: functional. The conditions noted are these: ip. The method, boiled down: (§2)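 Antagonists given ip to groups of six or more male Swiss-Webster mice (24-32 g), six untreated controls; 20 min later iv oxotremorine ED50 for grade 2 intermittent spontaneous tremor found by up-and-down method. Dose doubling oxotremorine ED50 derived by linear regression; values are means ± standard errors.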

The species named for data set [3] is Cavia porcellus. The data set can be described thus: Efficacy relative to that of carbachol. Format: functional.
The species named for data set [4] is Cavia porcellus. The experiment in a line: Maximum contractile response relative to that elicited by carbachol was measured in guinea pig urinary bladder. Format: functional. The method in brief:
(§3)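 Guinea pig bladder strips in Krebs-Henseleit solution (pH 7.4) with 0.3 mM hexamethonium, 37 °C; isotonic recording at 1 g tension; cumulative agonist additions increased by factor 3.16; responses referenced to carbachol.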

The species named for data set [5] is Cavia porcellus. The data set can be described thus: Concentration that elicits 50% of its own maximum contractile response in guinea pig ileum. Format: functional. The method in brief:
as §1

For data set [6], the species on record is Cavia porcellus. The experiment in a line: Equilibrium dissociation constant receptor complex, measured in guinea pig ileum. Format: functional.
In data set [7] the test system is Mus musculus. The experiment in a line: Central muscarinic activity administered intraperitoneally to mice, expressed as analgesia. Format: functional. To be noted: ip. The method in brief:
(§4)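 Male Swiss-Webster mice (24-32 g), ip, 20.5 ± 1.0 °C; tail-flick test, 15 s cut-off, groups of ten at three to four dose levels. Reaction time above control mean plus 3 SD counted as increased; ED50 by probit analysis.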

The species entered for data set [8] is Cavia porcellus. The data set can be described thus: Equilibrium dissociation constant receptor complex, measured in guinea pig urinary bladder. Format: functional.
The test system of data set [9] is Mus musculus. The data set can be described thus: Muscarinic activity administered intraperitoneally to mice, expressed as salivation. Format: functional. The conditions noted are these: ip. The method, boiled down:
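Male Swiss-Webster mice (24-32 g) dosed ip at 20.5 ± 1.0 °C; salivation judged by pressing mouth onto absorbent tissue; threshold dose estimated by up-and-down method.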

For data set [10], the system named is Mus musculus. The data set can be described thus: Central muscarinic activity administered intraperitoneally to mice, expressed as hypothermia. Format: functional. To be noted: ip. The method, boiled down: (§5)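 Rectal temperature (probe ~25 mm) in male Swiss-Webster mice (24-32 g) after ip dosing at 20.5 ± 1.0 °C; six mice per dose, five to six doses, readings every 20 min for 3 h. Maximal fall from pretreatment used; ED50 from logistic fit.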

Data set [11] can be described thus: Acute toxicity administered intraperitoneally to mice. Format: organism-based. The conditions noted are these: mouse, in vivo, ip.
For data set [12], the species on record is Cavia porcellus. The data set can be described thus: Concentration that elicits 50% of its own maximum contractile response in guinea pig urinary bladder. Format: functional. The method in brief: as §3
The species named for data set [13] is Cavia porcellus. The data set can be described thus: Efficacy relative to that of carbachol (guinea pig urinary bladder). Format: functional.
The subject of data set [14] is Mus musculus. The data set can be described thus: Tremorolytic activity administered intraperitoneally to mice; c = no significant blockade was observed. Format: functional, organism-based. The method, boiled down:
as §2

Data set [15] concerns Mus musculus. The data set can be described thus: Central muscarinic activity administered intraperitoneally to mice, expressed as hypothermia; d = no effect was observed. Format: functional, organism-based. The method in brief: as §5
Data set [16] has as its system Mus musculus. The experiment in a line: Central muscarinic activity administered intraperitoneally to mice, expressed as analgesia; d = no effect was observed. Format: functional, organism-based. The method, boiled down: as §4

Activity calls are given as the source filed them.

For `CC(=O)N(C)C(C)C#CCN1CCCC1` (centres undefined), the Emax in data set [1] is given as 82.6; in data set [4] it was under 5. In addition, the ED50 in data set [2] was 0.63 µmol/kg; in data set [7] it was 0.37 µmol/kg; in [9], 0.65 µmol/kg; in data set [10], 0.75 µmol/kg. This molecule showed a Relative efficacy in [3] of 0.012. In [5], this molecule displayed an EC50 of 0.19 µM. Also, the figures for the equilibrium dissociation constant (Kd) in [6] and in data set [8] were 0.24 µM and 0.14 µM, respectively. In addition, the LD50 in [11] was 665 µmol/kg.
`O=C1CCCN1CC#CCN1CCCC1` [OXOTREMORINE]: the median effective dose (ED50) amounted to 0.05 µmol/kg in data set [7], 0.29 µmol/kg in [9] and 0.22 µmol/kg in data set [10].
For `CN1[C@@H]2CC[C@H]1C[C@@H](OC(=O)C(CO)c1ccccc1)C2` (some centres undefined) [ATROPINE], the 50% effect level in data set [2] (ED50) was put at a dose of 0.57 µmol/kg.
Turning to `CCN(CC)CC#CCN1C(=O)CCC1C` (centres undefined), the Emax in [1] and in data set [4] was 0 in each case. The molecule also registered an ED50 in data set [2] of 5.1 µmol/kg. Also, the Kd was 1.1 µM in [6] and 2.1 µM in data set [8]. The molecule further yielded a 50% lethal dose (LD50) in data set [11] of 720 µmol/kg.
On to `CC1CCC(=O)N1CC#CCN(C)C` (centres undefined), for which the figures for the EC50 in [12] and in [5] were 15 µM and 0.91 µM, respectively. Further, the Emax is listed as 102 in data set [1] and 58.1 in [4]. Besides, the ED50 stood at 22.8 µmol/kg in [2], 1.5 µmol/kg in data set [7], 4 µmol/kg in data set [9] and 13.1 µmol/kg in data set [10]. Moreover, the Relative efficacy turned out to be 0.04 in [3] and 0.064 in data set [13]. Further, the dissociation constant (Kd) in [6] turned out to be 4.3 µM; in data set [8], 11.8 µM. Moreover, in data set [11], the LD50 came to 402 µmol/kg.
Consider `CC1CCC(=O)N1CC#CCN1CCCC1` (centres undefined), for which, in [2], the 50% effect level (ED50) was put at a dose of 0.36 µmol/kg. The same molecule showed an LD50 in data set [11] of 107 µmol/kg.
With `C[N+](C)(C)CCOC(N)=O.[Cl-]` [CARBACHOL], the 50% effective concentration (EC50) in [12] came to 0.9 µM; in [5] it was 0.11 µM. Also, the Emax in [1] and in [4] was 100 throughout. The Relative efficacy in [3] and in [13] was 1 in each case. For the same molecule, the Kd was 14.1 µM in [6] and 17 µM in data set [8].
As to `CC1CCC(=O)N1CC#CCN1CCC1` (centres undefined), the 50% effective concentration (EC50) was determined as 4.6 µM in data set [12] and 0.23 µM in data set [5]. In addition, the Emax in [1] is 90; in data set [4] it was 21.4. In addition, the ED50 in data set [2] was 4.6 µmol/kg; in [7] it was 0.71 µmol/kg; in data set [9] it was 1.3 µmol/kg; in data set [10] it was 4.9 µmol/kg. Further, the Relative efficacy in [3] is reported as 0.02; in data set [13], 0.022. Further, the values for the Kd in data set [6] and in data set [8] were 0.52 µM and 0.58 µM, respectively. In data set [11], this molecule came in with an LD50 of 192 µmol/kg.
Consider `CC1CCC(=O)N1CC#CC[N+](C)(C)C.[I-]` (centres undefined), for which the figures for the half-maximal effective concentration (EC50) in [12] and in data set [5] were 2 µM and 0.18 µM, respectively. The Emax turned out to be 100 in [1] and 71.4 in data set [4]. The ED50 entry in data set [14], in data set [15] and in data set [16] was “inactive” in each case. Moreover, the Relative efficacy was 0.057 in data set [3] and 0.062 in data set [13]. Further, the Kd in data set [6] came to 1.7 µM; in data set [8], 2.8 µM. Also, in data set [9], the 50% effect level (ED50) was put at a dose of 12 µmol/kg. The molecule also showed an LD50 in data set [11] of 33.6 µmol/kg.
`CC[N+](C)(C)CC#CCN1C(=O)CCC1C.[I-]` (centres undefined): the Emax amounted to 28.7 in [1] and 0 in [4]. In addition, the ED50 result in data set [14] is “No significant blockade”. Besides, in data set [3], the Relative efficacy turned out to be 0.0036. In [5], this molecule yielded an EC50 of 3.2 µM. The Kd in data set [6] is 4.9 µM; in data set [8], 3.5 µM. In data set [11], the LD50 came to 176 µmol/kg.
Take `CCN(C)CC#CCN1C(=O)CCC1C` (centres undefined): the Emax in data set [1] and in data set [4] was 0 throughout. This molecule also showed an ED50 in data set [2] of 6.7 µmol/kg. Moreover, the Kd is 1.8 µM in [6] and 2.5 µM in [8]. Besides, in data set [11], the LD50 was 636 µmol/kg.
